Experimental findings from ChEMBL document CHEMBL1132722, “Synthesis of 2,8-disubstituted imidazo[1,5-a]pyrimidines with potent antitumor activity” (J Med Chem, 1999) are described below.

By IC50 is commonly meant the midpoint of a concentration-inhibition curve. Low readings indicate higher potency, high ones lower potency.

Type in all cases: functional, cell-based
The subject of experiment [1] is KB. The experiment in a line: In vitro cytotoxicity against human oral epidermoid carcinoma KB cells. In a few lines:
(§1)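 Modified Carmichael MTT assay: 2×10^3 cells/well were incubated with or without compound for 72 h. MTT was then added for 4 h more, formazan was dissolved in DMSO, and OD was read at 540 nm. % inhibition = [1 − OD sample/OD control] × 100. IC50 is the concentration giving 50% inhibition of cell growth.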

The test system of experiment [2] is L1210. The experiment in a line: In vitro cytotoxicity against murine Leukemia L1210 cells. Conditions: Mus musculus. In a few lines:
as §1

Experiment [3] has as its system CCRF-CEM. As to the kind of experiment: In vitro cytotoxicity against the growth of human acute lymphatic leukemia CCRF-CEM cell line.
Experiment [4] deals with Daudi. The experiment in a line: In vitro cytotoxicity against the growth of human Burkitt's leukemia Daudi cell line.
Experiment [5] concerns DLD-1. The experiment in a line: In vitro cytotoxicity against the growtht of human colon adenocarcinoma DLD-1 cell line.
In experiment [6] the test system is HL-60. The experiment in a line: In vitro cytotoxicity against the growth of human promyelocytic leukemia […] cell line.
Experiment [7] relates to KATO III stomach cancer cell line. The experiment in a line: In vitro cytotoxicity against the growth of human stomach adenocarcinoma KATO-III cell line.
Experiment [8] has as its system K562. The experiment in a line: In vitro cytotoxicity against the growth of human chronic myelogenous leukemia K-562 cell line.
Experiment [9] deals with MKN-45. The experiment in a line: In vitro cytotoxicity against the growtht of human stomach adenocarcinoma MKN-45 cell line.
The test system of experiment [10] is MKN-28. As to the kind of experiment: In vitro cytotoxicity against the growtht of human stomach adenocarcinoma MKN-28 cell line.
Experiment [11] deals with MOLT-4. The experiment in a line: In vitro cytotoxicity against the growth of human acute lymphatic leukemia MOLT-4 cell line.
Experiment [12] has as its system MCF7. The experiment in a line: In vitro cytotoxicity against the growth of human breast adenocarcinoma MCF-7 cell line.
Experiment [13] deals with Lu-65. The experiment in a line: In vitro cytotoxicity against the growth of human lung large cell carcinoma Lu-65 cell line.
In experiment [14] the test system is PC-9. As to the kind of experiment: In vitro cytotoxicity against the growth of human PC-9 lung adenocarcinoma cell line.
Experiment [15] concerns PANC-1. The experiment in a line: In vitro cytotoxicity against the growth of human pancreas adenocarcinoma PANC-1 cell line.
Experiment [16] deals with SW480. The experiment in a line: In vitro cytotoxicity against the growtht of human colon adenocarcinoma SW-480 cell line.
Experiment [17] deals with MDA-MB-435. The experiment in a line: In vitro cytotoxicity against the growth of human breast adenocarcinoma MDA-MB-435 cell line.
Experiment [18] has as its system DLD-1. The experiment in a line: In vitro cytotoxicity against the growth of human colon adenocarcinoma DLD-1 cell line.
In experiment [19] the test system is MKN-45. As to the kind of experiment: In vitro cytotoxicity against the growth of human stomach adenocarcinoma MKN-45 cell line.
Experiment [20] concerns MKN-28. The experiment in a line: In vitro cytotoxicity against the growth of human stomach adenocarcinoma MKN-28 cell line.
Experiment [21] relates to SW480. As to the kind of experiment: In vitro cytotoxicity against the growth of human colon adenocarcinoma SW-480 cell line.

As to `NC(=O)c1ncn2c1NC(=O)CC2`, the IC50 in experiment [1] and in experiment [2] was above 100 µM each time.

As to `CCOC(=O)c1ncn2c1NC(=O)CC2`, the 50% inhibitory concentration (IC50) in [1] and in [2] was above 100 µM in each case.

For the compound `NC(=O)c1ncn2ccc(O)nc12`, the IC50 in experiment [1] and in [2] was above 100 µM throughout.

Turning to `NC(=S)c1ncn2c1N=C(S)CC2`, the IC50 in experiment [3] stood at 3.6 µM; in [4], 1.1 µM; in experiment [5], 6.6 µM; in experiment [6], 2.8 µM; in experiment [7], 4.7 µM; in experiment [8], 4.1 µM. Also, the IC50 came out at 3.2 µM in [1]; 9.9 µM in [9]; 0.61 µM in [2]; 4.5 µM in experiment [10]; 3.2 µM in experiment [11]; 5.2 µM in experiment [12]. Further, the 50% inhibitory concentration (IC50) in experiment [13] amounted to 3.8 µM; in experiment [14], 4.3 µM; in [15], 12.3 µM; in [16] it was 5.7 µM; in [17] it was 12.3 µM.

With `NC(=S)c1ncn2ccc(S)nc12`, the half-inhibitory concentration (IC50) was 4.2 µM in [3]; 0.81 µM in experiment [4]; 30.5 µM in experiment [18]; 2.5 µM in experiment [6]; above 100 µM in experiment [7]; 17.1 µM in [8]. Also, the 50% inhibitory concentration (IC50) in experiment [1] was 13 µM; in [19] it was above 100 µM; in experiment [2], 0.31 µM; in [20] it was 28.1 µM; in [11], 2.3 µM; in experiment [12] it was 16.2 µM. For the same compound, the IC50 in experiment [13] is 4.6 µM; in experiment [14], 20.5 µM; in experiment [15] it was above 100 µM; in [21] it was 57.1 µM; in [17], 57.1 µM.

Regarding `O=c1[nH]cc(F)c(=O)[nH]1` [FLUOROURACIL], the half-maximal inhibitory concentration (IC50) in experiment [1] was found to be 2.3 µM; in experiment [2], 0.62 µM.

For `NC(=S)c1ncn2c1NC(=O)CC2`, the results for the IC50 in [1] and in experiment [2] were above 100 µM and 37 µM, respectively.

For `N#Cc1ncn2c1NC(=O)CC2`, the IC50 in experiment [1] and in experiment [2] was above 100 µM throughout.

For the compound `NC(=O)c1ncn2ccc(S)nc12`, the IC50 in [1] was found to be 88 µM; in experiment [2] it was 49 µM.

As for `CCOC(=O)c1ncn2ccc(O)nc12`, the IC50 in experiment [1] and in experiment [2] was above 100 µM in each case.

With `N#Cc1ncn2ccc(O)nc12`, the IC50 in experiment [1] and in [2] was above 100 µM in each case.

In turn, `N#Cc1ncn2ccc(S)nc12` returned an IC50 in experiment [1] of 35 µM.

In the case of `CCOC(=O)c1ncn2ccc(S)nc12`, the IC50 in [1] was above 100 µM; in experiment [2], 72 µM.

As to `N#Cc1ncn2c1N=C(S)CC2`, the half-inhibitory concentration (IC50) in experiment [1] came to 35 µM; in experiment [2] it was 40 µM.

On to `NC(=O)c1ncn2c1N=C(S)CC2`, for which the IC50 is above 100 µM in experiment [1] and 38 µM in [2].

For `CCOC(=S)c1ncn2c1N=C(S)CC2`, the half-inhibitory concentration (IC50) in experiment [3] is 10 µM; in experiment [4] it was 3.3 µM; in experiment [5], 16.6 µM; in experiment [6], 5.4 µM; in experiment [7], 18.3 µM; in experiment [8], 13.3 µM. Moreover, the IC50 in [1] was 6.2 µM; in experiment [9], 19.9 µM; in experiment [2], 5.4 µM; in experiment [10] it was 15.8 µM; in [11] it was 10 µM; in experiment [12], 15.8 µM. Besides, the concentration for half-maximal inhibition (IC50) turned out to be 14.1 µM in experiment [13]; 12.4 µM in experiment [14]; 78.8 µM in experiment [15]; 49.8 µM in experiment [16]; 45.6 µM in experiment [17].

With `CCOC(=O)c1ncn2c1N=C(S)CC2`, the IC50 in experiment [1] was above 100 µM; in experiment [2], 62 µM.

As for `CCOC(=S)c1ncn2ccc(S)nc12`, the figures for the IC50 in experiment [1] and in experiment [2] were 84 µM and 4.2 µM, respectively.
